Measured values reported in article PMC10749586 (Nature, 2023).
Like-named read-outs stand apart in the source and are kept apart here.

Key:
[1] = Mouse tolerability and pharmacokinetic study; assay type: in vivo; details: 10 mg kg^−1 i.p. once daily for 5 days, C57BL/6 mice
BCL6 reporter = BCL6 reporter assay in KARPAS422 cells; assay type: cell-based, human; details: read-out: EC50 of BCL6 reporter activation, 8 h
In short: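 KARPAS422 cells were lentivirally transduced with the BCL6 reporter construct and selected. They were then treated with test compound for 8 h, washed in 2.5% FBS/PBS, stained with 7-AAD (1:250 v/v) for live/dead and analysed by flow cytometry. A GFP-positive gate was set from non-transduced cells. The FITC histogram area past threshold, over live cells, was normalized to DMSO.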

[2] = test system: MYC, p21, FOXO3, BCL6, BRD4 protein levels; experiment: Western blots of target proteins in DLBCL cells; assay type: cell-based, human
In short: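 Cells plated at 1 M ml−1 were treated with test compound (e.g., 20 h in KARPAS422). Two million cells were lysed on ice in RIPA (pH 8, 1% SDS, 1 mM DTT) with benzonase for 20 min. Lysates were cleared at 14,000g for 10 min at 4 °C and quantified by Bradford. Immunoblots probed BCL6, BRD4, BCL2, p53, MYC, FOXO3 and p21, with GAPDH as loading control.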

KARPAS422 cells [3] = experiment: Annexin V apoptosis assay; assay type: cell-based, human
In short: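 KARPAS422 cells (500,000, plated at 1 M ml−1) were exposed to test compound for the stated times and doses, then harvested on ice and washed twice. They were stained with 7-AAD plus FITC-annexin V for 15 min at room temperature and read immediately by flow cytometry. Gates came from single-stain and no-stain controls. Kinetics used 2–6 biological replicates, mean ± s.d.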

KARPAS422 cells [4] = experiment: Cell cycle and TUNEL analysis; assay type: cell-based, human; details: cell-cycle analysis with TUNEL; 100 nM, 24 h
[5] = target: BRD4(BD1)-TCIP1-BCL6(BTB) ternary complex (Homo sapiens, UniProt O60885+P41182, C67R/C84N/C8Q); experiment: Biolayer interferometry of ternary complex; assay type: binding
In short: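 Biolayer interferometry used biotinylated BCL6(BTB)-AviTag (100 nM) loaded on streptavidin tips. Wells held tag-cleaved BRD4(BD1) (50 µM, excess) with test compound titrated from 5.5 nM to 12 µM, at 25 °C. Steps were 300 s association, 300 s dissociation and 30 s baseline. Off-rate came from dissociation curves at 7–8 doses, n = 3 independent replicates, mean ± s.d.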

[6] = test system: BRD4 / Pol II / H3K27ac chromatin occupancy; experiment: ChIP-seq; assay type: cell-based, human
In short: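 KARPAS422 cells (30 million) received test compound or DMSO, then were crosslinked with 1% formaldehyde for 12 min and quenched with 0.125 M glycine. Nuclei were prepared and immunoprecipitated overnight at 4 °C. Chromatin input was 50 µg for Pol II Ser2/Ser5 phos and 25 µg for H3K27ac, with Drosophila spike-in. Differential peaks: Wald test, Benjamini–Hochberg, padj ≤ 0.05, |log2| ≥ 0.5.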

[7] = test system: KARPAS422 cells gene expression; experiment: RNA sequencing in KARPAS422 cells; assay type: cell-based, human
BRD4(BD1) = BRD4(BD1) (Homo sapiens, UniProt O60885); experiment: ITC binary titration, TCIP1 and BRD4; assay type: binding; details: read-out: Kd of BRD4-TCIP1 (binary)
[8] = test system: primary human tonsillar lymphocytes; experiment: Cell viability of primary human tonsillar lymphocytes; assay type: cell-based; details: read-out: EC50 of cell viability, 72 h
SUDHL5 cells = experiment: Cell viability in SUDHL5 cells with or without serum starvation; assay type: cell-based, human
In short: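 SUDHL5 cells were arrested in G0/G1 by serum starvation, or left unstarved, before test compound addition. Viability was read with PrestoBlue resazurin reagent (1.5 h, fluorescence 560/590 nm). Signal was background-subtracted and normalized to DMSO-treated cells. n = 3 biological replicates, mean ± s.d.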

KARPAS422 cells [9] = experiment: Cell viability; assay type: cell-based, human; details: for fold less-effective cell killing than TCIP1: JQ1 and BI3812 added separately or together, 72 h
OCILY19 cells = experiment: Cell viability of OCILY19 cells; assay type: cell-based, human; details: OCILY19, no detectable BCL6
DLBCL cell lines = experiment: Cell viability; assay type: cell-based, human; details: titrated against constant TCIP1 that kills 50–95% of cells within 72 h
[10] = test system: MYC, p21, FOXO3, BCL6, BRD4 protein levels; details: BET/BRD4 inhibitor; cited from earlier work
[11] = 2 h, 10 nM, out of 51,678 consensus peaks

For `CNC(=O)COc1cc2cc(Nc3nc(N4CCC(C(=O)NCCCCCCCNC(=O)C[C@@H]5N=C(c6ccc(Cl)cc6)c6c(sc(C)c6C)-n6c(C)nnc65)CC4)ncc3Cl)cc(OC)c2n(C)c1=O` [TCIP1], the body weight change [1] was “no significant changes in mouse body weight”, the “histology (haematoxylin and eosin) of lung and spleen” value [1] was “did not reveal noticeable abnormalities” and the EC50 (BCL6 reporter) was 5 nM. The “time to FOXO3 activation” value ([2]; 10 nM) was at most 2 h, the “effect on BRD4 protein levels” value ([2]; 20 h, KARPAS422) was “did not change substantially” and the “time to reduction of MYC protein levels” value ([2]; after addition of drug) was at most 2 h. For the same compound, the “concentration from which MYC levels are reduced” value ([2]; western blot, DLBCL cells) was “less than 1 nM”, the “concentration that activates FOXO3” value ([2]; western blot, DLBCL cells) was 0.5 nM and the “concentration inducing the BCL6L isoform” value ([2]; western blot, Fig. 4k) was at most 1 nM. For the same compound, the “time to detectable apoptosis” value (KARPAS422 cells [3]) was 4 to 8 h, the cell-cycle effect (KARPAS422 cells [4]) was “induced both a G1/S and G2/M block in the cell cycle” and the “off-rate of ternary complex” value [5] was 26 ms^−1. For the same compound, the H3K27ac peaks decreased [6, 11] was 70 peaks, the H3K27ac peaks increased [6, 11] was 126 peaks and the “increase of BRD4 binding over genomic BCL6-binding sites” value ([6]; ChIP-seq) was 50%. For the same compound, the “BRD4 levels increase at promoters of upregulated genes” value ([6]; ChIP-seq, 1 h of TCIP1 addition) was “approximately 150%”, the “number of genes induced at early timepoints” value ([7]; 10 nM, 1, 2 and 4 h, KARPAS422) was “approximately 140 genes” and the “number of genes with increased expression” value ([7]; 10 nM, 20 h, KARPAS422) was 1,654 genes. The “number of genes with reduced expression” value ([7]; 10 nM, 20 h, KARPAS422) was 1,347 genes, the “time to upregulation of the long isoform of BCL6 mRNA” value ([7]; RT-qPCR, 10 nM) was 1 to 2 h and the Kd (BRD4(BD1)) was 5080 nM. The EC50 [8] was about 210 nM, the EC50 (SUDHL5 cells; read-out: EC50 of cell viability after G0/G1 arrest, SUDHL5, serum starvation) was 0.25 nM and the EC50 (SUDHL5 cells; read-out: EC50 of cell viability without arrest, SUDHL5, no serum starvation) was 3.2 nM. For the same compound, the EC50 (KARPAS422 cells [9]; read-out: EC50 of cell viability, KARPAS422, 72 h after addition of drug) was 1.3 nM and the “response in cell viability” value (OCILY19 cells) was “little or no response compared with controls”.
With `CNC(=O)COc1cc2cc(Nc3nc(N4CCC(C(=O)N(C)C)CC4)ncc3Cl)cc(OC)c2n(C)c1=O` [BI3812] the “rescue of TCIP1-induced cell death by competitive titration” value (DLBCL cell lines) was “prevented death by TCIP1” and the “fold less-effective cell killing than TCIP1” value (KARPAS422 cells [9]) was 100–1,000 fold.
For `Cc1sc2c(c1C)C(c1ccc(Cl)cc1)=N[C@@H](CC(=O)OC(C)(C)C)c1nnc(C)n1-2` [JQ1], the “drug level at which MYC expression is reduced” value [10] is given as 500 nM, the “rescue of TCIP1-induced cell death by competitive titration” value (DLBCL cell lines) is given as “prevented death by TCIP1” and the “fold less-effective cell killing than TCIP1” value (KARPAS422 cells [9]) is given as 100–1,000 fold.
